Measured values reported in ChEMBL document CHEMBL4411311, “Exploration of novel macrocyclic dipeptide N-benzyl amides as proteasome inhibitors” (Eur J Med Chem, 2019).

Columns and labels:
[1] = molecular target: T1, Proteasome Macropain subunit MB1 (Homo sapiens, UniProt P28074); experiment: Inhibition of human hepatic cell derived 20s constitutive proteasome beta5 chymotrypsin-like activity using Suc-WLA-AMC as substrate preincubated for 15 mins followed by substrate addition and measured after 60 mins by fluorescence assay
T1 sequence (P28074 whole entry): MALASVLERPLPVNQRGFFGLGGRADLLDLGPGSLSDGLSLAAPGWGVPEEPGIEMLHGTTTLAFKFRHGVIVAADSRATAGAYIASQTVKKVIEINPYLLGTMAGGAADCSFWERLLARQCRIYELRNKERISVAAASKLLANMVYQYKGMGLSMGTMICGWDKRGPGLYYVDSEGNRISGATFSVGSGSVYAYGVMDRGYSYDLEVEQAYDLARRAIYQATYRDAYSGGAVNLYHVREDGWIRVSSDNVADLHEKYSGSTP

[2] = molecular target: T2, Proteasome subunit beta type-9 (Homo sapiens, UniProt P28065); experiment: Inhibition of human peripheral blood derived 20s immunoproteasome beta1 caspase-like activity using Suc-PAL-AMC as substrate preincubated for 15 mins followed by substrate addition and measured after 60 mins by fluorescence assay
T2 sequence (P28065 whole entry): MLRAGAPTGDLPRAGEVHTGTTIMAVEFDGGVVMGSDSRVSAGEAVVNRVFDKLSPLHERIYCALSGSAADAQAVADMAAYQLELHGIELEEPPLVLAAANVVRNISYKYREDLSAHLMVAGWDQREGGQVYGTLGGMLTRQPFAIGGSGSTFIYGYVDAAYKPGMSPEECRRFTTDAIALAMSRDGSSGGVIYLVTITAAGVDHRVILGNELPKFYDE

[3] = molecular target: T3, Proteasome subunit beta type-8 (Homo sapiens, UniProt P28062); experiment: Inhibition of human peripheral blood derived 20s immunoproteasome beta5 chymotrypsin-like activity using […] as substrate preincubated for 15 mins followed by substrate addition and measured after 60 mins by fluorescence assay
T3 sequence (P28062 whole entry): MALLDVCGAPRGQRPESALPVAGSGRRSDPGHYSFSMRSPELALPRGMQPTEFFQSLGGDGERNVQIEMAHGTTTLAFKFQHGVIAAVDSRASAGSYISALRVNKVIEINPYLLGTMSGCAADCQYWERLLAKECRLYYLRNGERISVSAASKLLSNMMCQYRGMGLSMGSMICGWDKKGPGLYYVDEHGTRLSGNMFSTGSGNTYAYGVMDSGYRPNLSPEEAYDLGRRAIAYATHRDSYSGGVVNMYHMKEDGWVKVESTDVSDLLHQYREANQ

[4] = Stability in human liver microsomes assessed as parent compound remaining at 1 uM measured after 30 mins by LC-MS/MS analysis; format: ADME, Microsome; settings: read-out: Stability
How it was run: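 Test compound at […] incubated with human liver microsomes (1.0 mg/mL protein) in 0.1 M PBS pH 7.4 with 1 mM NADPH. Microsomes preincubated 5 min at 37 °C; reaction started by compound addition and sampled at 0, 10, 20 and 30 min. Stopped with ice-cold methanol containing internal standard, then centrifuged at 15000g for 10 min. Supernatant analysed by LC-MS; % remaining = analyte/IS peak-area ratio relative to 0 min.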

RPMI-8226 = experiment: Antiproliferative activity against human RPMI8226 cells after 72 hrs by MTS assay; format: functional, cell-based; settings: RPMI-8226, 72 h
How it was run: (§1)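 Cells kept at 37 °C in humidified 5% CO₂. RPMI 8226 and MM.1S were grown in RPMI-1640 with 10% FBS plus penicillin/streptomycin. Seeding per well was 5 × 10³ (RPMI 8226), 3 × 10⁴ (MM.1S) or 8 × 10³ (MV-4-11). Cells were treated with DMSO vehicle or graded concentrations, then given MTS/PMS for 2-4 h at 37 °C. OD read at 490 nm minus 690 nm background. Growth inhibition = (A_control − A_sample)/A_control; IC50 from variable-slope sigmoidal nonlinear fit.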

[5] = Inhibition of human peripheral blood derived 20s immunoproteasome beta2 trypsin-like activity using […] as substrate preincubated for 15 mins followed by substrate addition and measured after 60 mins by fluorescence assay
MM1.S = experiment: Antiproliferative activity against human MM1S cells after 72 hrs by MTS assay; format: functional, cell-based; how it was run: as §1
MV4-11 = experiment: Antiproliferative activity against human MV4-11 cells after 72 hrs by MTS assay; format: functional, cell-based; settings: MV4-11, 72 h; how it was run: as §1
[6] = molecular target: T4, Proteasome Macropain subunit MB1 (Homo sapiens) (UniProt P28074); experiment: Inhibition of human hepatic cell derived 20s constitutive proteasome beta5 chymotrypsin-like activity at 10 uM using Suc-WLA-AMC as substrate preincubated for 15 mins followed by substrate addition and measured after 60 mins by fluorescence assay relative to control
T4 sequence (whole entry): T1 sequence (P28074 whole entry)

IC50 [1] [nM] | IC50 [2] [nM] | IC50 [3] [nM] | remaining at 0.5 h, 1 µM [4] [%] | IC50 (RPMI-8226) [nM] | IC50 [5] [nM] | IC50 (MM1.S) [nM] | IC50 (MV4-11) [nM] | inhibition [6] [%] | Compound
29 | > 10000 | 35 | ≥ 66 | 18 | > 10000 | 15 | 21 | – | Cc1ccc(CNC(=O)[C@@H]2COCCCCCCCc3c(cnn3C)C(=O)N[C@@H](CC(=O)NCC(C)(C)C)C(=O)N2)cc1
30 | – | – | – | 58 | – | 23 | 55 | – | Cc1ccc(CNC(=O)[C@@H]2COCCCCCCOc3c(cnn3C)C(=O)N[C@@H](CC(=O)NCC(C)(C)C)C(=O)N2)cc1
26 | – | – | – | 59 | – | 17 | 52 | – | Cc1ccc(CNC(=O)[C@@H]2Cc3cn(c4ccccc34)CCCCCn3ccnc3C(=O)N[C@@H](CC(=O)NCC(C)(C)C)C(=O)N2)cc1
34 | > 10000 | 19 | < 20 | 15 | > 10000 | 6 | 12 | – | Cc1ccc(CNC(=O)[C@@H]2COCCCCCCCn3ccnc3C(=O)N[C@@H](CC(=O)NCC(C)(C)C)C(=O)N2)cc1
– | – | – | – | 2 | – | < 1 | – | – | CC(C)C[C@H](NC(=O)[C@H](CCc1ccccc1)NC(=O)CN1CCOCC1)C(=O)N[C@@H](Cc1ccccc1)C(=O)N[C@@H](CC(C)C)C(=O)[C@@]1(C)CO1 [CARFILZOMIB]
127 | – | – | – | 301 | – | 343 | 718 | – | CC(C)(C)CNC(=O)C[C@@H]1NC(=O)c2ccccc2OCCCCCCOC[C@@H](C(=O)NCc2ccccc2Cl)NC1=O
9 | – | – | < 5 | 97 | – | 64 | 73 | – | CCCCCCOC[C@H](NC(=O)[C@H](CC(=O)NCC(C)(C)C)NC(=O)c1cnn(C)c1CCC)C(=O)NCc1ccc(C)cc1
– | – | – | – | – | – | – | – | 34 | COC[C@@H]1NC(=O)c2ccccc2OCCCCCCOC[C@@H](C(=O)NCc2ccccc2Cl)NC1=O
– | – | – | – | – | – | – | – | 36.7 | O=C1N[C@@H](CCc2ccccc2)C(=O)N[C@H](C(=O)NCc2ccccc2Cl)COCCCCCCOc2ccccc21
– | – | – | – | – | – | – | – | 38.4 | Cc1ccc(CNC(=O)[C@@H]2COCCCCCCOc3ccccc3C(=O)N[C@@H](CCc3ccccc3)C(=O)N2)cc1
50 | – | – | – | 27 | – | 220 | 208 | – | Cc1ccc(CNC(=O)[C@H]2NC(=O)[C@H](CC(=O)NCC(C)(C)C)NC(=O)c3nccn3CCCCCCCO[C@H]2C)cc1
660 | – | – | – | – | – | – | – | – | CC(C)(C)CNC(=O)C[C@@H]1NC(=O)c2ccccc2OCCCCCCOC[C@@H](C(=O)NCc2ccccc2)NC1=O
67 | – | – | – | 175 | – | 37 | 76 | – | Cc1ccc(CNC(=O)[C@@H]2COCCCCCCOc3ccccc3C(=O)N[C@@H](CC(=O)NCC(C)(C)C)C(=O)N2)cc1
– | – | – | – | – | 517 | – | – | – | CC(C)C[C@H](NC(=O)[C@H](Cc1ccccc1)NC(=O)c1cnccn1)B(O)O [BORTEZOMIB]
